Measurements from ChEMBL document CHEMBL1140863, “Synthesis and evaluation of novel chloropyridazine derivatives as potent human rhinovirus (HRV) capsid-binding inhibitors” (Bioorg Med Chem, 2009).
Converted amounts (≈) assume the structure as drawn.

What was measured:
[1] = Selectivity index, ratio of CC50 for human KB cells to EC50 for HRV14 by visual assay
How it was run: (§1)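 Cell-culture cytopathic-effect (CPE) assays against HRV-2 and HRV-14. Antiviral EC50 and cytotoxic CC50 were each taken in µg/ml, with inhibition read either visually or by neutral red uptake. SI = CC50/EC50 for each read-out. Where viral CPE could not be told apart from drug cytotoxicity, this was flagged in a footnote.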

rhinovirus A2 [2] = experiment: Antiviral activity against HRV2 in human KB cells assessed as cytopathic effect by visual assay; format: functional, organism-based; conditions: Rhinovirus A
How it was run: (§2)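 Cell-culture cytopathic-effect assays run in parallel on strains HRV-2 and HRV-14, each read both visually and by neutral red uptake. Antiviral EC50 and cytotoxic CC50 are expressed in µg/ml.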

rhinovirus B14 [3] = experiment: Antiviral activity against HRV14 in human KB cells assessed as cytopathic effect by neutral red uptake assay; format: functional, organism-based; conditions: Rhinovirus B; how it was run: as §2
[4] = Selectivity index, ratio of CC50 for human KB cells to EC50 for HRV14 by neutral red uptake assay; how it was run: as §1
rhinovirus A2 [5] = experiment: Antiviral activity against HRV2 in human KB cells assessed as cytopathic effect by neutral red uptake assay; format: functional, organism-based; conditions: Rhinovirus A; how it was run: as §2
[6] = Cytotoxicity against human KB cells by neutral red uptake assay; format: cell-based; how it was run: as §2
[7] = Cytotoxicity against human KB cells by visual assay; format: cell-based; how it was run: as §2
rhinovirus B14 [8] = experiment: Antiviral activity against HRV14 in human KB cells assessed as cytopathic effect by visual assay; format: functional, organism-based; conditions: Rhinovirus B; how it was run: as §2
[9] = Selectivity index, ratio of CC50 for human KB cells to EC50 for HRV2 by neutral red uptake assay; how it was run: as §1
[10] = Selectivity index, ratio of CC50 for human KB cells to EC50 for HRV2 by visual assay; how it was run: as §1

Row | Structure (SMILES) | EC50 (rhinovirus A2 [2]) | EC50 (rhinovirus B14 [8]) | Ratio CC50/EC50 [1] | EC50 (rhinovirus B14 [3]) | Ratio CC50/EC50 [4] | EC50 (rhinovirus A2 [5]) | CC50 [6] | CC50 [7] | Ratio CC50/EC50 [9] | Ratio CC50/EC50 [10]
1 | Clc1cc(N2CCN(CCOc3ccc(-n4cnnc4)cc3)CC2)c(Cl)nn1 | > 100 µg/mL | 12 µg/mL (≈ 28.6 µM) | 3 | 15 µg/mL (≈ 35.7 µM) | 2.5 | > 42 µg/mL | 39 µg/mL (≈ 92.8 µM) | 35 µg/mL (≈ 83.3 µM) | – | –
2 | COC(=O)c1ccc(OCCC2CCN(c3cc(Cl)nnc3Cl)CC2)cc1 | 0.31 µg/mL (≈ 0.756 µM) | 7.1 µg/mL (≈ 17.3 µM) | 8 | > 4.7 µg/mL | – | 0.1 µg/mL (≈ 0.244 µM) | 4.7 µg/mL (≈ 11.5 µM) | 30 µg/mL (≈ 73.1 µM) | 58 | 97
3 | CCOC(=O)c1ccc(OCCC2CCN(c3ccc(C)nn3)CC2)cc1 [PIRODAVIR] | < 0.0032 µg/mL | 0.081 µg/mL (≈ 0.219 µM) | >123 | 0.01 µg/mL (≈ 0.0271 µM) | >1000 | < 0.0032 µg/mL | > 10 µg/mL | > 10 µg/mL | >3125 | >3125
4 | CCOC(=O)c1ccc(OCCC2CCN(c3ccnnc3Cl)CC2)nc1 | < 0.032 µg/mL | < 0.032 µg/mL | >3125 | < 0.032 µg/mL | >3125 | < 0.032 µg/mL | > 100 µg/mL | > 100 µg/mL | >3125 | >3125

The next lines start with results.

Row | EC50 (rhinovirus A2 [2]) | EC50 (rhinovirus B14 [8]) | Structure (SMILES) | Ratio CC50/EC50 [1] | EC50 (rhinovirus B14 [3]) | Ratio CC50/EC50 [4] | EC50 (rhinovirus A2 [5]) | CC50 [6] | CC50 [7] | Ratio CC50/EC50 [9] | Ratio CC50/EC50 [10]
5 | > 56 µg/mL | 43 µg/mL (≈ 113 µM) | O=Cc1ccc(OCCN2CCN(c3cc(Cl)nnc3Cl)CC2)cc1 | >2 | > 43 µg/mL | – | 46 µg/mL (≈ 121 µM) | 43 µg/mL (≈ 113 µM) | 56 µg/mL (≈ 147 µM) | 1.1 | –
6 | > 35 µg/mL | 0.036 µg/mL (≈ 0.0906 µM) | CCOc1ccc(OCCN2CCN(c3cc(Cl)nnc3Cl)CC2)cc1 | 972 | < 0.032 µg/mL | >370 | > 12 µg/mL | 12 µg/mL (≈ 30.2 µM) | 35 µg/mL (≈ 88.1 µM) | – | –
7 | 5.7 µg/mL (≈ 13.9 µM) | 0.15 µg/mL (≈ 0.366 µM) | CCCCc1ccc(OCCN2CCN(c3cc(Cl)nnc3Cl)CC2)cc1 | 120 | 0.55 µg/mL (≈ 1.34 µM) | 3.5 | > 1.9 µg/mL | 1.9 µg/mL (≈ 4.64 µM) | 10 µg/mL (≈ 24.4 µM) | – | 1.8
